Series [1] can be described thus: Volume of distribution in Wistar Han rat at 1 mg/kg, iv. Further details: dose 1 mg/kg, route intravenous. The format is ADME, organism-based. The following applies: in vivo, read-out: Vbeta. In a few lines:
(§1)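 Single i.v. dose of 1.0 mg/kg lactam; parent compound in plasma quantified by LC-MS/MS with detection down to 0.1 ng/mL. Reported values are averages after i.v. dosing.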

The target of series [2] is T1, Prostaglandin E2 receptor EP3 subtype (Homo sapiens, UniProt P43115).
T1 sequence (P43115 whole entry): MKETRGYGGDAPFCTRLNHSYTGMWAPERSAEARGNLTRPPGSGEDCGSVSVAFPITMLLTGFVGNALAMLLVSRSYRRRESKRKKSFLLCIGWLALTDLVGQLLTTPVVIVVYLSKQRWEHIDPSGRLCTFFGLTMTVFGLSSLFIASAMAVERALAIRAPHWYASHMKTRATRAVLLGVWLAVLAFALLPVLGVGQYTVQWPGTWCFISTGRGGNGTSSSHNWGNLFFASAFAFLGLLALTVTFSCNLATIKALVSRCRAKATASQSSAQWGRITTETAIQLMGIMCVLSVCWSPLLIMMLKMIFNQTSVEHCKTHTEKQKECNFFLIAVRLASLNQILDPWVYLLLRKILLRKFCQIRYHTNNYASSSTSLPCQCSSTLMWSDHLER
Nature of the series: Binding affinity to human EP3 receptor.

In series [3] the target is T2, Prostaglandin E2 receptor EP1 subtype (Homo sapiens, UniProt P34995).
T2 sequence (P34995 whole entry): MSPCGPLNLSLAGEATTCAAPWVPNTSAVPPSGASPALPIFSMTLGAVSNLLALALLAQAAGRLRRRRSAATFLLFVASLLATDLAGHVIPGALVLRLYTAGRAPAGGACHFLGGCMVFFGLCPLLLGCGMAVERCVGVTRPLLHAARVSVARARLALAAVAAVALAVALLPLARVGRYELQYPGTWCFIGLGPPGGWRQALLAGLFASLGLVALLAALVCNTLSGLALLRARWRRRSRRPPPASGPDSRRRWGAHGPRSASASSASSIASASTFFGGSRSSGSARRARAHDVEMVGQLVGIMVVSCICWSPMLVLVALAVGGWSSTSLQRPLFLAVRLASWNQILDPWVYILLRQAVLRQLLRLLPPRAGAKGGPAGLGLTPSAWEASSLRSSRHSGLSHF
Nature of the series: Binding affinity to human EP1 receptor.

In series [4] the target is T3, Prostaglandin E2 receptor EP4 subtype (Homo sapiens, UniProt P35408). The series is described as follows: Functional activity at human EP4 receptor.
Series [5] can be described thus: Clearance in Wistar Han rat at 1 mg/kg, iv. In kind it is ADME, organism-based. The following applies: in vivo. The arrangement: dose 1 mg/kg, route intravenous. The gist of the method:
as §1

A short description of series [6]: Half life in Wistar Han rat at 1 mg/kg, iv. The format is ADME, organism-based. The arrangement: dose 1 mg/kg, route intravenous. The following applies: in vivo. In a few lines:
as §1

For series [7], the target named is T3, Prostaglandin E2 receptor EP4 subtype. Nature of the series: Binding affinity to human EP4 receptor.
The target of series [8] is Prostaglandin E2 receptor EP2 subtype (Homo sapiens, UniProt P43116). The series is described as follows: Binding affinity to human EP2 receptor.

We go through 10 compounds from ChEMBL document CHEMBL1149243, “Lactams as EP4 prostanoid receptor agonists. 3. Discovery of N-ethylbenzoic acid 2-pyrrolidinones as subtype selective agents” (J Med Chem, 2004).

T3 sequence (P35408 whole entry): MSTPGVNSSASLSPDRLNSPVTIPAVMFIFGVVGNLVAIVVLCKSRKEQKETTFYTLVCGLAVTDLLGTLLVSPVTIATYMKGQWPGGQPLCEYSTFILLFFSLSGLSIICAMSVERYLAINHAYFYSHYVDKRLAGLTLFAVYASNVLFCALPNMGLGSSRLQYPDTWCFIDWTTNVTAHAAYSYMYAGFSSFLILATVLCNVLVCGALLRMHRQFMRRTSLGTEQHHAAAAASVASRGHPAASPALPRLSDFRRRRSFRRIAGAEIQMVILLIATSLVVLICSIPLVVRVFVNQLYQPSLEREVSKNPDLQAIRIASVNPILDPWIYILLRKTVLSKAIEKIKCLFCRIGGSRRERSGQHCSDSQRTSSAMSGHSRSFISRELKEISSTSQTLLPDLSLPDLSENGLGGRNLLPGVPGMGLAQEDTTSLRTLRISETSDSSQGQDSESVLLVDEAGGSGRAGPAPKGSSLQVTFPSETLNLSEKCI
Prostaglandin E2 receptor EP2 subtype, sequence (P43116 whole entry): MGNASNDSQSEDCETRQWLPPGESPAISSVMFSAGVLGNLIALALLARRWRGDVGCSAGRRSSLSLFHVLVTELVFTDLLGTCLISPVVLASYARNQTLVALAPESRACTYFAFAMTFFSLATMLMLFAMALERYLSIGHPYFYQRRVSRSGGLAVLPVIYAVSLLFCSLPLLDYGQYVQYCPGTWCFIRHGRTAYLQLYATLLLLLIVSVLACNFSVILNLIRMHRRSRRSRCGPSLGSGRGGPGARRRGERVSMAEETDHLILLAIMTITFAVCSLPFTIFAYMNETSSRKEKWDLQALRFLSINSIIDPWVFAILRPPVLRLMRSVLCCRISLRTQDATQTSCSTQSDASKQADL

`CCCCC[C@H](O)/C=C/[C@H]1CCC(=O)N1CCCCOCC(=O)O`: in series [1], the Vd was determined as 1.5 L/kg.

Regarding `Cc1cc(Cl)ccc1-c1cccc([C@H](O)CC[C@H]2CCC(=O)N2CCc2ccc(C(=O)O)cc2)c1`, the Ki in series [2] worked out at 54000 nM; in series [3], 18000 nM. The EC50 in series [4] was 0.04 nM (agonist).

Take `CCCCC[C@H](O)/C=C/[C@H]1CCC(=O)N1CCc1ccc(C(=O)O)cc1`: in series [5], the clearance is 41.7 mL/min/kg. The Ki is 11000 nM in series [2], > 100000 nM in series [3] and 2.9 nM (antagonist) in series [7]. Further, the EC50 in series [4] is on record as 11 nM (agonist). Besides, the half-life in series [6] is 46.8 min.

With `O=C(O)c1ccc(CCN2C(=O)CC[C@@H]2/C=C/[C@@H](O)CCC2CCC2)cc1`, the Ki was 79000 nM in series [2], 1 nM (antagonist) in series [7] and 75 nM (antagonist) in series [8]. Further, the EC50 in series [4] was 0.2 nM (agonist).

For the compound `COCc1cccc(C[C@H](O)/C=C/[C@H]2CCC(=O)N2CCc2ccc(C(=O)O)cc2)c1`, the inhibition constant (Ki) was > 100000 nM in series [2], 0.7 nM (antagonist) in series [7] and 2500 nM (antagonist) in series [8]. The EC50 in series [4] was 5.9 nM (agonist).

`CCCCC[C@H](O)/C=C/[C@H]1CCC(=O)N1CCSCCCC(=O)O` had a clearance in series [5] of 10.5 mL/min/kg. The Ki in series [2] was 1900 nM (antagonist); in series [7], 3.8 nM (antagonist); in series [8], 4700 nM (antagonist). The EC50 in series [4] is on record as 17 nM (agonist). Also, the half-life in series [6] is 45.6 min.

On to `O=C(O)c1ccc(CCN2C(=O)CC[C@@H]2CC[C@@H](O)CCC2CCC2)cc1`, for which the values for the Ki in series [2], in series [7] and in series [8] were 77000 nM, 18 nM (antagonist) and 220 nM (antagonist), respectively. The EC50 in series [4] is on record as 150 nM (agonist).

In the case of `CCCCC[C@H](O)/C=C/[C@H]1CCC(=O)N1CCc1ccc(C(=O)O)s1`, the Ki in series [2] was > 100000 nM; in series [7] it was 6.9 nM (antagonist); in series [8] it was 3700 nM (antagonist). Also, in series [4], the EC50 was 12 nM (agonist).

In series [5], `CCCCC[C@H](O)CC[C@H]1CCC(=O)N1CCc1ccc(C(=O)O)cc1` showed a clearance of 50 mL/min/kg. Besides, the Ki in series [2] is 90300 nM; in series [7], 17 nM (antagonist); in series [8], 35 nM (antagonist). For the same compound, the Vd in series [1] stood at 15.3 L/kg. The EC50 in series [4] was 130 nM (agonist). Moreover, the half-life in series [6] was 210 min.

With `CCCCC[C@H](O)/C=C/[C@H]1CCC(=O)N1CCCCCCC(=O)O`, in series [5], the clearance was 91.7 mL/min/kg. Further, the Vd in series [1] is 6.9 L/kg. Also, the half-life in series [6] is 52.2 min.
